We go through one compound from ChEMBL document CHEMBL4396895, “Identification and Optimization of Novel Cathepsin C Inhibitors Derived from EGFR Inhibitors” (J Med Chem, 2019).

The target in this experiment is Dipeptidyl peptidase 1 (Homo sapiens, UniProt P53634). In words: Inhibition of cathepsin C in human THP1 cells using H-Gly-Phe-AFC as substrate preincubated for 4 hrs followed by substrate addition and measured after 60 mins. The experiment is classed as cell-based. The essentials: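 THP1 or U937 cells, grown in RPMI 1640 with 10% FBS, were seeded at 1.0 × 10^6/mL. They were preincubated with threefold serial dilutions of compound for 4 h at 37 °C. H-Gly-Phe-AFC was then added from a 100 μM solution and fluorescence was read after 60 min at 37 °C. Values are means of at least two experiments.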
Dipeptidyl peptidase 1, sequence (P53634 25-134 limits assumed): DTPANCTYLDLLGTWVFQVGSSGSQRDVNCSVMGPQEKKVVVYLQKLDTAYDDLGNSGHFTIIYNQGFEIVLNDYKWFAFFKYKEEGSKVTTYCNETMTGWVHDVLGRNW
Dipeptidyl peptidase 1, sequence (P53634 231-394 limits assumed): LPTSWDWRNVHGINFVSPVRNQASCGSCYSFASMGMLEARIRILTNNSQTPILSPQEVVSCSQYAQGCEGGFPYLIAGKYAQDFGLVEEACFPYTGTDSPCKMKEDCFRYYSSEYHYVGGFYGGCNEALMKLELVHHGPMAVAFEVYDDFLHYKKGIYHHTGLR
Dipeptidyl peptidase 1, sequence (P53634 395-463 limits assumed): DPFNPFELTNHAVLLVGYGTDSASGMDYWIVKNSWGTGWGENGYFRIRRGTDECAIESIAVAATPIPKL

For the compound `C=CC(=O)Nc1cc(Oc2nc(Nc3ccc(N4CCN(C)CC4)cc3OC)ccc2N2CCCCC2)ccc1C`, the IC50 is 1.9 nM and the inhibition result was “Dose-dependent effect”.

Broadly, the IC50 is the point on the concentration scale where inhibition reaches its midpoint. Higher therefore signals a need for much substance.
